Results reported in the EternaBench riboswitch data.

System: MS2 coat protein
Assay: apparent Kd, MS2 coat protein; higher = weaker binding; RNA-MaP array; FMN 200 µM where present
Procedure, shortened: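 Green signal from SNAP-549-labelled MS2 coat protein was normalised to red-channel RNA signal and to the median Fmax of control clusters. The protein was titrated from 0.7 or 1.5 nM, doubling to 3 µM, without and then with constant ligand, over designs transcribed by stalled E. coli RNA polymerase on Illumina sequencing-chip clusters, in 100 mM Tris-HCl pH 7.5, 80 mM KCl, 4 mM MgCl2, BSA, DTT, yeast tRNA and Tween-20. The apparent Kd is the median of filtered per-cluster binding-curve fits.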

[1] = designed as: OFF switch for flavin mononucleotide, no ligand
[2] = ligand present: flavin mononucleotide, designed as: OFF switch for flavin mononucleotide
[3] = designed as: ON switch for flavin mononucleotide, no ligand
[4] = ligand present: flavin mononucleotide, designed as: ON switch for flavin mononucleotide

Sequence	apparent Kd [1]	apparent Kd [2]	apparent Kd [3]	apparent Kd [4]
CCCGUGUAAGGAUAUGACAAUGGUAUCUUCGGAUACCAUUGUCAGAAGGUACAUGAGGAUCACCCAUGUAACAC	28.8 nM	108 nM	–	–
CUUCAUUGUUGAGGAUAUAAUUAUAGGAUGUAGUUAGAAGGCGAACAUGAGGAUCACCCAUGUCAGGCAUGGAGACCCUUGACC	519 nM	624 nM	–	–
AUCAGCUCGUCAGGAUAUACGUCACUGCGUCAGCAGUGUGGUAAGAUCACAUGAGGAUCACCCAUGUAGAAGGGACGAGCUGAU	39.7 nM	696 nM	–	–
CUCUUGUUAGGAUAUCAAACCAGUGACGGAACCACUGGAAGUGAGAAGGGACAUGAGGAUCACCCAUGUAAGAA	55.6 nM	113 nM	–	–
GUGAGGUCAGGAUAUGCAUGGCGGGACUUGCGUCGUGGCGUGCAGAAGGGACAUGAGGAUCACCCAUGUGGAGC	81.6 nM	194 nM	–	–
CUUUUGUGAGGAUAUCAGUAGUAAUAUAAUAGUAUUACUACUGAGAAGGCACAUGAGGAUCACCCAUGUUCCUC	27.4 nM	50.3 nM	–	–
UGAGUAGCGAAACAAUGCACAUGAGGAUCACCCAUGUCUACACAGGAUAUGCGACGCUCCAGUUAGCAGAAGGGUGAACUCAAA	–	–	40.2 nM	82.3 nM
ACAUCGUGAGACAUGAGGAUCACCCAUGUGUGAUAGUGGGCACAGGAUAUCCAGAUCUGGAAUCUGGAGAAGGGUGAUCGUUAA	–	–	47 nM	149 nM
GCCUUAUCGGUCAGGAUAUACACCUGUUAGUUGUUGUAGAAGGGACAUGAGGAUCACCCAUGUACAUUACAUUG	23.1 nM	40.1 nM	–	–
GGGCCCGGAGGAUAUACAUGAGGAUCACCCAUGUAGGGUUUGGGUAUUCCCGGGCCCUGUAGAAGGCCGGGCCC	17.1 nM	22.5 nM	–	–
CCAUCAGCGAACGAUACGAUUGGACAUGAGGAUCACCCAUGUAGAAGGACAGGAGAAUAACGGCUGUAGGAUAUACAUUUAGUG	58.4 nM	40.6 nM	–	–
UUGAAGCUCACAGGAUAUCAGUAUGCACGAUCUAGCGCAUUAAUGAACUGCUGAGAAGGGUGAGACAUGAGGAUCACCCAUGUA	–	–	593 nM	209 nM
GAGCGAAAGCUCAAUGUCGAUAGCAGAAGGACAUCCUUUAACAUGAAAACAUGAGGAUCACCCAUGUAGGAUAUGCUAUCGACU	6.66 nM	7.92 nM	–	–
AAUUUUUAACAGAAGGCGUUUAUAGUUAAGUUACGAGGAUAUGUAUUACAUGAGGAUCACCCAUGUUACUAGGGUAGUAUAUAA	–	–	22.1 nM	20.7 nM
UCGGCGCGAGGAUAUACGUUUGCGCGUUUUCGUUUUCGCGUACAUGAGGAUCACCCAUGUAGAAGGCGCGCCGC	16.6 nM	32.1 nM	–	–
GUGUUACAUGAGGAUCACCCAUGUUGUUGUAGAUAAGGAUAUAUGGGAACGAGAGAAAUAAUAGAAGGUAUUAGGC	–	–	71.2 nM	67.7 nM
AUUAACUACAUAGGAUAUUGUUACAUGAGGAUCACCCAUGUUAUAUGGGAACUAGGAAUAUUUGUCAAGAAGGAUGUGGUUACA	–	–	232 nM	33 nM
CUCAAGUGAGGAUAUCAGUAGUAAAAAAAUAAAAUUACUACUGAGAAGGCACAUGAGGAUCACCCAUGUGACUU	26.5 nM	23.5 nM	–	–
AAAAGGCAAGGAUAUACAUGAGGAUCACCCAUGUAAUUCCCGUCGGGAUGACCGAUAUGUAGAAGGUGCAUUAA	20.1 nM	43.4 nM	–	–
GCGGCUAAUGCAGGAUAUCGGCACGUGUAGUGCCGAGAAGGGCACAUGAGGAUCACCCAUGUGAUCAAUCAAUGUUAAUGCCGC	8.86 nM	44.2 nM	–	–
CUUUAGCUAGGAUAUACAUGAGGAUCACCCAUGUUAGCGGUCCAUUGGGCCGCGGGUUGUAGAAGGAGCAUUAA	30.8 nM	56.8 nM	–	–
AUCAGCUCGUCAGGAUAUACGUCACUGCGUCAGCAUUGUGGUAAGAUCACAUGAGGAUCACCCAUGUAGAAGGGACGAGCUGAU	19.5 nM	190 nM	–	–
GUGUAGGUAGGAUAUACAUGAGGAUCACCCAUGUGAAUAAGAUAGAAUAAGAUAAAGUGUAGAAGGACUAGUGU	37 nM	28.8 nM	–	–
